Test results: ChEMBL document CHEMBL2346555, “Efficacious cyclic N-acyl O-amino phenol duocarmycin prodrugs” (J Med Chem, 2013)
The source made the active and inactive calls. The rule behind the calls is not given here.

How the values were obtained:
L1210 [1] = assay: Cytotoxicity against mouse L1210 cells assessed as growth inhibition after 72 hrs by phosphatase assay; format: functional, cell-based
Outline: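 L1210 mouse leukemia cells were seeded at 30,000 cells/mL in DMEM with 10% FBS and grown 24 h at 37 °C, 5% CO2. DMSO dilutions were then added at six concentrations between 0–100 or 0–1000 nM, in duplicate, for 72 h. Read-out: phosphatase substrate in 0.1 M NaOAc pH 5.5 with 0.1% Triton X-100, 5 min at 37 °C, stopped with NaOH, A405. IC50 is the average of ≥4 determinations.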

Neurospora discreta [2] = assay: Induction of Neurospora discreta w794 [5-32P]-DNA alkylation assessed as thermal-induced strand cleavage at 1 x 10^-3M incubated for 48 hrs at 23 degC followed by thermolysis at 100 degC for 30 mins measured after 12 to 48 hrs by PAGE/autoradiographic analysis in presence of L-glutathione
Neurospora discreta [3] = assay: Induction of Neurospora discreta w794 [5-32P]-DNA alkylation assessed as thermal-induced strand cleavage at 1 x 10^-3 M incubated for 2 hrs at 23 degC followed by thermolysis at 100 degC for 30 mins measured after 12 to 24 hrs by PAGE/autoradiographic analysis in absence of L-glutathione
Outline: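 Agent incubated with 5′-32P-labelled w794 DNA at 23 °C for 2 h; unbound agent removed by EtOH precipitation. Thermolysis at 100 °C for 30 min induced strand cleavage at alkylation sites. Read-out by 8% denaturing PAGE and autoradiography, alongside Sanger G, C, A and T sequencing lanes and untreated control DNA. No glutathione present.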

Neurospora discreta [4] = assay: Induction of Neurospora discreta w794 [5-32P]-DNA alkylation assessed as thermal-induced strand cleavage at 1 x 10^-3 M incubated for 2 hrs at 23 degC followed by thermolysis at 100 degC for 30 mins measured after 12 to 48 hrs by PAGE/autoradiographic analysis in presence of L-glutathione; settings: in the assay text read “1 x 10^-5 M” for “1 x 10^-3 M”
Outline: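 Agent first held with 1 M L-glutathione at 37 °C for 12 or 48 h to cause reductive activation. It was then incubated with 5′-32P-labelled w794 DNA at 23 °C for 2 h, and unbound agent was removed by EtOH precipitation. Thermolysis followed at 100 °C for 30 min, then 8% denaturing PAGE and autoradiography against Sanger sequencing lanes.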

[5] = Half life in mouse plasma
Neurospora discreta [6] = assay: Induction of Neurospora discreta w794 [5-32P]-DNA alkylation assessed as thermal-induced strand cleavage at 1 x 10^-5 M incubated for 2 hrs at 23 degC followed by thermolysis at 100 degC for 30 mins measured after 12 to 24 hrs by PAGE/autoradiographic analysis in presence of L-glutathione
[7] = Fraction unbound in mouse plasma; format: ADME, cell-free
Neurospora discreta [8] = assay: Induction of Neurospora discreta w794 [5-32P]-DNA alkylation assessed as thermal-induced strand cleavage at 1 x 10^-5 M incubated for 2 hrs at 23 degC followed by thermolysis at 100 degC measured after 30 mins by PAGE/autoradiographic analysis in absence of L-glutathione
Outline: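 Labeled DNA was incubated with agent for 2 h at 23 °C. Unbound agent was removed by EtOH precipitation, then thermolysis for 30 min at 100 °C, 8% denaturing PAGE and autoradiography, with Sanger G, C, A, T lanes as markers. In the glutathione arm, agent at 1 × 10−5 M was first held at 37 °C with 1 M L-glutathione for 12 or 48 h.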

[9] = Cytotoxicity against human PC3MM2 cells assessed as growth inhibition under aerobic condition after 72 hrs by SRB assay; format: functional, cell-based; settings: PC3MM2, 72 h
Outline: (§1)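 Before the assay, A549 and PC3/MM2 cells were adapted for one week under hypoxia (37 °C, 5% CO2, 0.5% O2), subcultured twice; viability was checked by trypan blue. Cells were plated, held 24 h aerobic (37 °C, 5% CO2) or hypoxic, then exposed 72 h to 10 concentrations. SRB read-out per NCI DTP. Growth = [(Ti − Tz)/(C − Tz)] × 100%. IC50 by sigmoidal nonlinear regression, n = 3 independent experiments.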

[10] = Hypoxic cytotoxicity ratio of IC50 for human PC3MM2 cell under aerobic condition to IC50 for human PC3MM2 cells under hypoxic condition; format: functional
[11] = Cytotoxicity against human PC3MM2 cells assessed as growth inhibition under hypoxic condition after 72 hrs by SRB assay; format: functional, cell-based; settings: PC3MM2, 72 h; outline: as §1
A549 [12] = assay: Hypoxic cytotoxicity ratio of IC50 for human A549 cell under aerobic condition to IC50 for human A549 cells under hypoxic condition; format: functional
A549 [13] = assay: Cytotoxicity against human A549 cells assessed as growth inhibition under hypoxic condition after 72 hrs by SRB assay; format: functional, cell-based; settings: A549, 72 h; outline: as §1
A549 [14] = assay: Cytotoxicity against human A549 cells assessed as growth inhibition under aerobic condition after 72 hrs by SRB assay; format: functional, cell-based; settings: A549, 72 h; outline: as §1
L1210 [15] = assay: Antitumor activity against mouse L1210 cells allografted in B6D2F1 mouse assessed as mean survival period at 60 ug/kg, ip tid administered on day 1 to 9 measured after 366 days relative to vehicle-treated control; format: functional
Outline: (§2)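 L1210 cells (1 × 10^6) injected i.p. into B6D2F1 mice on day 0; 10 mice per group, randomized to vehicle or treatment. Dosing in 100% DMSO i.p. on days 1, 5 and 9 at 60–2500 μg/kg/inj. Animals were monitored daily and weighed twice weekly, with follow-up extended to 366 days. T/C = total survival days of the treated group ÷ total survival days of the control group × 100.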

L1210 [16] = assay: Antitumor activity against mouse L1210 cells allografted in B6D2F1 mouse assessed as mean survival period at 250 ug/kg, ip tid administered on day 1 to 9 measured after 366 days relative to vehicle-treated control; format: functional; outline: as §2
L1210 [17] = assay: Antitumor activity against mouse L1210 cells allografted in B6D2F1 mouse assessed as mean survival period at 500 ug/kg, ip tid administered on day 1 to 9 measured after 366 days relative to vehicle-treated control; format: functional; outline: as §2
Neurospora discreta [18] = assay: Induction of Neurospora discreta w794 [5-32P]-DNA alkylation assessed as thermal-induced strand cleavage at 1 x 10^-5 M to 1 X 10^-4 M incubated for 48 hrs at 23 degC followed by thermolysis at 100 degC measured after 30 mins by PAGE/autoradiographic analysis
L1210 [19] = assay: Antitumor activity against mouse L1210 cells allografted in B6D2F1 mouse assessed as mean survival period at 100 ug/kg, ip tid administered on day 1 to 9 measured after 366 days relative to vehicle-treated control; format: functional; outline: as §2
Mus musculus [20] = assay: Toxicity in B6D2F1 mouse allografted with mouse L1210 cells assessed as mortality at 100 to 250 ug/kg, ip tid administered on day 1 to 9 measured after 366 days; format: organism-based; settings: in vivo, 8784 h
Outline: (§3)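 Syngeneic L1210 cells (1 × 10^6) were given i.p. to B6D2F1 mice on day 0; 10 per group. Compound in 100% DMSO was injected i.p. on days 1, 5 and 9. Animals were monitored daily and weighed twice weekly, with the study extended to 366 days. Deaths from drug toxicity were recorded.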

[21] = Stability of the compound in Mo(CO)6, MeCN/H2O after 3 hrs; format: physicochemical
L1210 [22] = assay: Antitumor activity against mouse L1210 cells allografted in B6D2F1 mouse assessed as mean survival period at 2500 ug/kg, ip tid administered on day 1 to 9 measured after 366 days relative to vehicle-treated control; format: functional; outline: as §2
[23] = Half life in human plasma
[24] = Stability of the compound in H2, Pd/C, MeOH, at 23 degC after 1 hr; format: physicochemical
[25] = Half life of the compound in phosphate buffer at pH 7
Neurospora discreta [26] = assay: Induction of Neurospora discreta w794 [5-32P]-DNA alkylation thermal-induced strand cleavage at 1 x 10^-2 M incubated for 48 hrs at 23 degC followed by thermolysis at 100 degC measured after 30 mins by PAGE/autoradiographic analysis
L1210 [27] = assay: Antitumor activity against mouse L1210 cells allografted in B6D2F1 mouse assessed as mean survival period at 1000 ug/kg, ip tid administered on day 1 to 9 measured after 366 days relative to vehicle-treated control; format: functional; outline: as §2
Mus musculus [28] = assay: Toxicity in B6D2F1 mouse allografted with mouse L1210 cells assessed as mortality at 60 ug/kg, ip tid administered on day 1 to 9 measured after 366 days; format: organism-based; settings: in vivo, 0.06 mg/kg, 8784 h; outline: as §3
L1210 [29] = assay: Antitumor activity against mouse L1210 cells allografted in B6D2F1 mouse assessed as mean survival period at 200 ug/kg, ip tid administered on day 1 to 9 measured after 366 days relative to vehicle-treated control; format: functional; outline: as §2
[30] = Fraction unbound in human plasma; format: ADME, cell-free
[31] = Half life of the compound in HCl/EtOAc at 23 degC; format: physicochemical

## O=C(Nc1ccc2[nH]c(C(=O)N3CC(CCl)c4c3cc(O)c3ccccc43)cc2c1)c1cc2ccccc2[nH]1 (stereo not given)
L1210 [1]; Mus musculus, L1210, 72 h
  IC50: 0.9 nM

## COc1c(O)c2c(c3cc(C(=O)N4CCc5c4c(O)c(OC)c4[nH]c(C(=O)N6CC7CC78C6=CC(=O)c6[nH]cc(C)c68)cc54)[nH]c13)CCN2C(N)=O (stereo not given) [CC-1065]
L1210 [1]; Mus musculus, L1210, 72 h
  IC50: 0.02 nM

## CNC(=O)c1cccc2c3c(cc(O)c12)N(C(=O)c1cc2cc(NC(=O)c4cc5ccccc5[nH]4)ccc2[nH]1)CC3CCl (racemic)
L1210 [1]; Mus musculus, L1210, 72 h
  IC50: 0.073 nM
Neurospora discreta [2]
  Activity: Active

## CC(C)(C)OC(=O)NOc1cc2c(c3ccccc13)[C@H](CCl)CN2C(=O)c1cc2cc(NC(=O)c3cc4ccccc4[nH]3)ccc2[nH]1
Neurospora discreta [3]
  Activity: inactive
Neurospora discreta [4]
  Activity: Active

## COC(=O)c1cc2c([nH]1)C(=O)C=C1N(C(=O)c3cc4cc(OC)c(OC)c(OC)c4[nH]3)CC3CC123 (stereo not given) [DUOCARMYCIN SA]
L1210 [1]; Mus musculus, L1210, 72 h
  IC50: 0.1 nM

## CC(C)(C)OC(=O)N1C[C@H]2C[C@@]23C1=CC(=O)c1ccccc13
L1210 [1]; l1210
  IC50: 900 nM

## O=C(Nc1ccc2[nH]c(C(=O)N3C[C@@H](CCl)c4c3cc3c5c(cccc45)C(=O)NO3)cc2c1)c1cc2ccccc2[nH]1
[5]
  half-life: > 48 h
Neurospora discreta [6]
  Activity: Active
L1210 [1]; Mus musculus, L1210, 72 h
  IC50: 0.3 nM
[7]
  fraction unbound: < 0.05
Neurospora discreta [8]
  Activity: inactive

## O=C1Nc2cccc3c4c(cc(c23)O1)N(C(=O)c1cc2cc(NC(=O)c3cc5ccccc5[nH]3)ccc2[nH]1)C[C@H]4CCl
[9]
  IC50: 320 nM
[10]
  Ratio IC50: 1.9
[11]
  IC50: 170 nM
A549 [12]
  Ratio IC50: 1
A549 [13]
  IC50: 90 nM
A549 [14]
  IC50: 90 nM

## CN1Oc2cc3c(c4cccc(c24)C1=O)[C@@H](CCl)CN3C(=O)OC(C)(C)C
L1210 [1]; Mus musculus, L1210, 72 h
  IC50: > 1000 nM

## O=C(Nc1ccc2[nH]c(C(=O)N3C[C@H](CCl)c4c3cc3c5c(cccc45)C(=O)NO3)cc2c1)c1cc2ccccc2[nH]1
L1210 [1]; Mus musculus, L1210, 72 h
  IC50: 65 nM

## O=C(Nc1ccc2[nH]c(C(=O)N3C[C@@H](CCl)c4c3cc(O)c3ccccc43)cc2c1)c1cc2ccccc2[nH]1 [SECO-CBI-INDOLE]
L1210 [15]
  T/C: >284
L1210 [16]
  T/C: 21
L1210 [17]
  T/C: 17
Neurospora discreta [18]
  Activity: Active
L1210 [19]
  T/C: 36
Mus musculus [20]
  Activity: Toxic

## CN1Oc2cc3c(c4cccc(c24)C1=O)[C@@H](CCl)CN3C(=O)c1cc2cc(NC(=O)c3cc4ccccc4[nH]3)ccc2[nH]1
L1210 [1]; Mus musculus, L1210, 72 h
  IC50: 740 nM

## CC(C)(C)OC(=O)N1C[C@H](CCl)c2c1cc1c3c(cccc23)C(=O)NO1
L1210 [1]; Mus musculus, L1210, 72 h
  IC50: > 1000 nM

## CN1Oc2cc3c(c4cccc(c24)C1=O)[C@H](CCl)CN3C(=O)c1cc2cc(NC(=O)c3cc4ccccc4[nH]3)ccc2[nH]1
L1210 [15]
  T/C: 159
[9]
  IC50: 350 nM
[21]
  Stability: Unstable
[5]
  half-life: > 48 h
L1210 [22]
  T/C: >1500
[10]
  Ratio IC50: 10
L1210 [17]
  T/C: >1142
[23]
  half-life: > 168 h
[11]
  IC50: 35 nM
L1210 [1]; Mus musculus, L1210, 72 h
  IC50: 0.99 nM
[24]
  Stability: Unstable
[25]
  half-life: > 672 h
Neurospora discreta [26]
  Activity: inactive
L1210 [27]
  T/C: >1130
Mus musculus [28]
  Activity: Toxic
A549 [12]
  Ratio IC50: 5
L1210 [29]
  T/C: >386
[30]
  fraction unbound: < 0.05
[31]
  half-life: > 72 h
A549 [13]
  IC50: 5 nM
A549 [14]
  IC50: 25 nM
